{
  "source": "ChEMBL document CHEMBL4229410",
  "about": "“Facile construction of fused benzimidazole-isoquinolinones that induce cell-cycle arrest and apoptosis in colorectal cancer cells” (Bioorg Med Chem, 2018)",
  "key": {"SW-620 [1]": {"system": "SW-620", "test": "Induction of apoptosis in human SW620 cells assessed as early apoptotic cells at 50 uM after 48 hrs by Annexin-V-FITC/propidium iodide staining based flow cytometry (reference value: 0.4%)", "type": "functional"}, "[2]": {"target": "Tyrosine-protein kinase BTK (Homo sapiens, UniProt Q06187)", "test": "Binding affinity to full length human BTK (M1 to S659 residues) expressed in mammalian expression system by KINOMEscan assay"}, "[3]": {"target": "Serine/threonine-protein kinase PAK 2 (Homo sapiens, UniProt Q13177)", "sequence (Q13177 whole entry, the tested form may be a part)": "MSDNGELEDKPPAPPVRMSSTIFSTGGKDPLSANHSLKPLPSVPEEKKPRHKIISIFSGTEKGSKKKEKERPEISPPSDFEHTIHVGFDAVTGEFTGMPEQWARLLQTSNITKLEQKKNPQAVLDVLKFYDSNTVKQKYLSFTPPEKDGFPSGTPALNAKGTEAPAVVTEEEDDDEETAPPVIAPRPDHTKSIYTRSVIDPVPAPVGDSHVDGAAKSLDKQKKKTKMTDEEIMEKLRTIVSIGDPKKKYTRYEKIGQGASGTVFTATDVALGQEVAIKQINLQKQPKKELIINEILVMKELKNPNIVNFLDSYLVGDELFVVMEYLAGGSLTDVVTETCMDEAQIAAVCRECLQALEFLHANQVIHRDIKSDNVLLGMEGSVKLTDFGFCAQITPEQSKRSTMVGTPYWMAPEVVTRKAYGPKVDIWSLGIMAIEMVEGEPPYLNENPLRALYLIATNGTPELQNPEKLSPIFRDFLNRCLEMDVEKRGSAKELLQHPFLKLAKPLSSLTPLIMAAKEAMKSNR", "test": "Inhibition of partial length human PAK2 (P151 to R525 residues) expressed in bacterial expression system assessed as residual activity at 5 uM by KINOMEscan assay relative to control"}, "[4]": {"target": "Tyrosine-protein kinase ABL1 (Homo sapiens, UniProt P00519, T315I)", "test": "Binding affinity to human phosphorylated ABL1 T315I mutant (S229 to K512 residues) expressed in mammalian expression system by KINOMEscan assay"}, "SW-620 [5]": {"system": "SW-620", "test": "Upregulation of p53 expression in human SW620 cells after 48 hrs by Western blot analysis", "type": "functional, cell-based"}, "[6]": {"target": "Epidermal growth factor receptor (Homo sapiens, UniProt P00533)", "test": "Binding affinity to partial length human EGFR (R669 to V1011 residues) expressed in bacterial expression system by KINOMEscan assay"}, "[7]": {"target": "Serine/threonine-protein kinase pim-2 (Homo sapiens, UniProt Q9P1W9)", "sequence (Q9P1W9 whole entry, the tested form may be a part)": "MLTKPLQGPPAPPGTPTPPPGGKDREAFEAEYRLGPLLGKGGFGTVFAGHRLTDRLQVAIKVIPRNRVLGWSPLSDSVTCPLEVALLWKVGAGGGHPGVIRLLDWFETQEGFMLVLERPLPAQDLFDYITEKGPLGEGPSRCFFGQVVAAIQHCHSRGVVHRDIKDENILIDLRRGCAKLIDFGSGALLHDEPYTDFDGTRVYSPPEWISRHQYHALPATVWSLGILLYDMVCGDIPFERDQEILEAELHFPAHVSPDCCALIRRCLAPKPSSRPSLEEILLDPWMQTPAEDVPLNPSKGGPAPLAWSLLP", "test": "Binding affinity to human PIM2 (M1 to E291 residues) expressed in bacterial expression system by KINOMEscan assay"}, "SW-620 [8]": {"system": "SW-620", "test": "Inhibition of colony formation in human SW620 cells assessed as reduction in colony size at 25 to 75 uM treated for 48 hrs followed by compound washout and measured after 14 hrs by crystal violet staining based assay", "type": "functional, cell-based"}, "[9]": {"target": "Non-receptor tyrosine-protein kinase TYK2 (Homo sapiens, UniProt P29597)", "sequence (P29597 whole entry, the tested form may be a part)": "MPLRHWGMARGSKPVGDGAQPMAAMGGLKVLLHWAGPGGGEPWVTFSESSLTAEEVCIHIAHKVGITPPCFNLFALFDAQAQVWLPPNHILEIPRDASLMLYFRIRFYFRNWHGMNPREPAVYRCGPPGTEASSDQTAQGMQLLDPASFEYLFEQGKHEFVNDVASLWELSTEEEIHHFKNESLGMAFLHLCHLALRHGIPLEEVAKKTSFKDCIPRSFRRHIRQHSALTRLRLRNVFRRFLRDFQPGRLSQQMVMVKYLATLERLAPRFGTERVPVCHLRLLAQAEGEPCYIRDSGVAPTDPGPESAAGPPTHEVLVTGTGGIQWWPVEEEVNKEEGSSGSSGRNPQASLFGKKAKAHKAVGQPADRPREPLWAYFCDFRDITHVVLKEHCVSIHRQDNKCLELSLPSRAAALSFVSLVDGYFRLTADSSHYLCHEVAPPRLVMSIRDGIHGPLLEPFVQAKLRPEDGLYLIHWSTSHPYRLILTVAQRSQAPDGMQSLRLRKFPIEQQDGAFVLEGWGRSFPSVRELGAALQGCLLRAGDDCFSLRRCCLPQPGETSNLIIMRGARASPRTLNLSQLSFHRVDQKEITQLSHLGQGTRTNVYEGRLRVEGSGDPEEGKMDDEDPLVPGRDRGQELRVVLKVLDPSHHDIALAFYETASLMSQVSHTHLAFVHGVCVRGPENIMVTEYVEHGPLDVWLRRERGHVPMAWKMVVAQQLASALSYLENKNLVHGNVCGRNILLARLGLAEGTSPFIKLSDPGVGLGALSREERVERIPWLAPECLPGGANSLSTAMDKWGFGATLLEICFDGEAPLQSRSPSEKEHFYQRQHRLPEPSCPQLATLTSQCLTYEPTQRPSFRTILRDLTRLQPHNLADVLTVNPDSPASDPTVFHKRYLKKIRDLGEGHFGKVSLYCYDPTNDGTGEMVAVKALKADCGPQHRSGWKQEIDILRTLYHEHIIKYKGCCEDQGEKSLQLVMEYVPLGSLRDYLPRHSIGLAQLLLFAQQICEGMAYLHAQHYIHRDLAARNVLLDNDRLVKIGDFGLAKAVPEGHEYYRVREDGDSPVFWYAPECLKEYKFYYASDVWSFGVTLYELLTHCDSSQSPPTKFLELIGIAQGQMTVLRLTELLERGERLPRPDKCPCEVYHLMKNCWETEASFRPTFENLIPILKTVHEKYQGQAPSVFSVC", "test": "Inhibition of human TYK2 JH1 catalytic domain (V877 to C1187 residues) expressed in mammalian expression system assessed as residual activity at 5 uM by KINOMEscan assay relative to control"}, "[10]": {"target": "Serine/threonine-protein kinase PLK3 (Homo sapiens, UniProt Q9H4B4)", "test": "Binding affinity to partial length human PLK3 (A42 to L334 residues) expressed in mammalian expression system by KINOMEscan assay"}, "HT-29 [11]": {"system": "HT-29", "test": "Cell cycle arrest in human HT-29 cells assessed as accumulation at S-phase at 50 uM after 48 hrs by propidium iodide staining based flow cytometry (reference value: 37.82%)", "type": "functional"}, "[12]": {"target": "Phosphatidylinositol 4,5-bisphosphate 3-kinase catalytic subunit alpha isoform (Homo sapiens, UniProt P42336)", "test": "Inhibition of human PIK3CA (R108 to N1068 residues) expressed in mammalian expression system assessed as residual activity at 5 uM by KINOMEscan assay relative to control"}, "HT-29 [13]": {"system": "HT-29", "test": "Cell cycle arrest in human HT-29 cells assessed as accumulation at S-phase at 75 uM after 48 hrs by propidium iodide staining based flow cytometry (reference value: 37.82%)", "type": "functional"}, "SW-620 [14]": {"system": "SW-620", "test": "Induction of apoptosis in human SW620 cells assessed as live cells at 50 uM after 48 hrs by Annexin-V-FITC/propidium iodide staining based flow cytometry (reference value: 97.5%)", "type": "functional"}, "[15]": {"target": "Tyrosine-protein kinase ZAP-70 (Homo sapiens, UniProt P43403)", "test": "Binding affinity to human ZAP70 (D20 to G299 residues) expressed in mammalian expression system by KINOMEscan assay"}, "[16]": {"target": "Hepatocyte growth factor receptor (Homo sapiens, UniProt P08581)", "sequence (P08581 whole entry, the tested form may be a part)": "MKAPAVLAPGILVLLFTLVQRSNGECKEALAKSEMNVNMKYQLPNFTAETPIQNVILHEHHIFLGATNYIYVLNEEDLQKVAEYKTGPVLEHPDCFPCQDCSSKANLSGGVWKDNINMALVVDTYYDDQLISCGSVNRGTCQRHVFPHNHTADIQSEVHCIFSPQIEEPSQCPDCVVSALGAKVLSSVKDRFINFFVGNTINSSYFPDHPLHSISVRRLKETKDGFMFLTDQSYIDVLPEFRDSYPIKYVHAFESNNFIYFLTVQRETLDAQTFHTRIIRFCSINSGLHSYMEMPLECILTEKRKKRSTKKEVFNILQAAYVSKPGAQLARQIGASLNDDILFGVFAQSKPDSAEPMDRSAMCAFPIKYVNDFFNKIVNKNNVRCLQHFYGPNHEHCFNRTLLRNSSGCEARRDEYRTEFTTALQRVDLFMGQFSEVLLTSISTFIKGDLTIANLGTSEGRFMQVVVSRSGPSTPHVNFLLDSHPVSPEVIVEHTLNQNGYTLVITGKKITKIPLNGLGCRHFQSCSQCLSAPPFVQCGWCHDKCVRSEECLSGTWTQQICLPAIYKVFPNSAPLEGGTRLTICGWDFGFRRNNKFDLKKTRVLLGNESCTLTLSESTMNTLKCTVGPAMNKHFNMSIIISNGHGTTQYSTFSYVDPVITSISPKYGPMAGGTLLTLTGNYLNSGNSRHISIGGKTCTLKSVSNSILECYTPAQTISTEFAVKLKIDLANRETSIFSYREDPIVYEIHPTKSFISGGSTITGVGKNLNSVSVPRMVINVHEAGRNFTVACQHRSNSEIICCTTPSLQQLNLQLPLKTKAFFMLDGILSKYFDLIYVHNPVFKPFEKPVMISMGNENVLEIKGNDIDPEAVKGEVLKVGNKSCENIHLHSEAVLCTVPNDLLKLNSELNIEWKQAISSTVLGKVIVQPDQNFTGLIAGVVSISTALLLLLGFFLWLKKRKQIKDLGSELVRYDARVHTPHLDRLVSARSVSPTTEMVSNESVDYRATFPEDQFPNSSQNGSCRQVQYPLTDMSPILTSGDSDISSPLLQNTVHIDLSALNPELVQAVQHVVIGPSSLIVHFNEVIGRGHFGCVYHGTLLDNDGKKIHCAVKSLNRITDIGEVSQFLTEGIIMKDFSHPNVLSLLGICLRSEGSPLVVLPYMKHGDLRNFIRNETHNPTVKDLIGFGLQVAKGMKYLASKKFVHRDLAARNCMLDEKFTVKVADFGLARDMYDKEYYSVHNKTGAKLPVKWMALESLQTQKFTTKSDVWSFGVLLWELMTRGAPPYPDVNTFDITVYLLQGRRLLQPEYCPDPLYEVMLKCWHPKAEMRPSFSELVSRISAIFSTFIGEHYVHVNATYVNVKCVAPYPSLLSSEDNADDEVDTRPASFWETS", "test": "Inhibition of human MET (D1010 to S1367 residues) expressed in bacterial expression system assessed as residual activity at 5 uM by KINOMEscan assay relative to control"}, "[17]": {"target": "MAP kinase-activated protein kinase 2 (Homo sapiens, UniProt P49137)", "sequence (P49137 whole entry, the tested form may be a part)": "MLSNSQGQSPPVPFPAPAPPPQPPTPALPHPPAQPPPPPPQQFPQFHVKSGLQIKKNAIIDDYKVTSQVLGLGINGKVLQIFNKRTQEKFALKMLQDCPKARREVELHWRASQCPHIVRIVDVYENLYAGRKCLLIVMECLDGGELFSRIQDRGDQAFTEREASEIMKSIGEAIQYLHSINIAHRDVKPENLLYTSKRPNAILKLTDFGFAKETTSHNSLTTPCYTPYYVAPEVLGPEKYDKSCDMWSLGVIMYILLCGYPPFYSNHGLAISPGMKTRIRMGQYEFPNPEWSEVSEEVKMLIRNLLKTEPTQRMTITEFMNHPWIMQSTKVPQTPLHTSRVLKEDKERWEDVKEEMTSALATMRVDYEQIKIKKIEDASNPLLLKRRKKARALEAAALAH", "test": "Binding affinity to human MAPKAPK2 (V48 to D345 residues) expressed in bacterial expression system by KINOMEscan assay"}, "[18]": {"target": "MAP/microtubule affinity-regulating kinase 3 (Homo sapiens, UniProt P27448)", "sequence (P27448 whole entry, the tested form may be a part)": "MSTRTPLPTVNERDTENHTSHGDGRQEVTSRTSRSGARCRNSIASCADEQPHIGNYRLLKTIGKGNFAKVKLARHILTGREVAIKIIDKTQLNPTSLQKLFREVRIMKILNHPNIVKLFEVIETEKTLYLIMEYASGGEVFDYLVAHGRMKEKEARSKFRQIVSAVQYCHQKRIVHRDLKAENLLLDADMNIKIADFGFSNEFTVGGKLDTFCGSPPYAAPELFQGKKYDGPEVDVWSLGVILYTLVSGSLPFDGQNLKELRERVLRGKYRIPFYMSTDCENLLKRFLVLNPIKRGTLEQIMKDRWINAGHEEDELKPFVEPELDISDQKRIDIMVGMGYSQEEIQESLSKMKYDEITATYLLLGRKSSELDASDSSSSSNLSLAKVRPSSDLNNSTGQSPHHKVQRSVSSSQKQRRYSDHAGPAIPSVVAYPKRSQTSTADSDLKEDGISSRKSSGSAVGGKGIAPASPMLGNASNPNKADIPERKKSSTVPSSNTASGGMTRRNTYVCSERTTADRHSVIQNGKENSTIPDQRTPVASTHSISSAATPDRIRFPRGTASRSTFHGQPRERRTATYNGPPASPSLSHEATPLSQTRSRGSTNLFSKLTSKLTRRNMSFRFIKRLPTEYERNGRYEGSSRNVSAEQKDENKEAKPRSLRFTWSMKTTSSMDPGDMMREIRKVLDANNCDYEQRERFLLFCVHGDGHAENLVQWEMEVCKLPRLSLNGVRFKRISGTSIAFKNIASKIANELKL", "test": "Binding affinity to full length human MARK3 (M1 to L729 residues) expressed in bacterial expression system by KINOMEscan assay"}, "HT-29 [19]": {"system": "HT-29", "test": "Inhibition of colony formation in human HT-29 cells assessed as reduction in number of colonies at 25 to 75 uM treated for 48 hrs followed by compound washout and measured after 14 hrs by crystal violet staining based assay", "type": "functional, cell-based"}, "[20]": {"target": "Serine/threonine-protein kinase PAK 4 (Homo sapiens, UniProt O96013)", "test": "Binding affinity to partial length human PAK4 (Q144 to R438 residues) expressed in bacterial expression system by KINOMEscan assay"}, "[21]": {"target": "Tyrosine-protein kinase ZAP-70 (Homo sapiens) (UniProt P43403)", "test": "Inhibition of human ZAP70 (D20 to G299 residues) expressed in mammalian expression system assessed as residual activity at 5 uM by KINOMEscan assay relative to control"}, "SW-620 [22]": {"system": "SW-620", "test": "Cell cycle arrest in human SW620 cells assessed as increase in accumulation at G2/M-phase after 48 hrs by propidium iodide staining based flow cytometry", "type": "functional"}, "HT-29 [23]": {"system": "HT-29", "test": "Induction of apoptosis in human HT-29 cells assessed as live cells at 50 uM after 48 hrs by Annexin-V-FITC/propidium iodide staining based flow cytometry (reference value: 93.2%)", "type": "functional"}, "[24]": {"target": "Vascular endothelial growth factor receptor 2 (Homo sapiens, UniProt P35968)", "test": "Binding affinity to human VEGFR2 (R787 to P1253 residues) expressed in mammalian expression system by KINOMEscan assay"}, "SRSF protein kinase 3": {"target": "SRSF protein kinase 3 (Homo sapiens, UniProt Q9UPE1)", "test": "Inhibition of human SRPK3 (P41 to P567 residues) expressed in bacterial expression system assessed as residual activity at 5 uM by KINOMEscan assay relative to control"}, "HT-29 [25]": {"system": "HT-29", "test": "Induction of apoptosis in human HT-29 cells assessed as reduction in BCL2 expression after 48 hrs by Western blot analysis", "type": "functional, cell-based", "how_it_was_run": "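HT29 or SW620 cells were treated at 0, 25, 50 and 75 μM for 48 h and lysed in RIPA with protease and phosphatase inhibitors. Protein was quantified by BCA. 50 μg lysate was run on 8–15% SDS-PAGE and transferred to PVDF. Blocking was 5% BSA/TBST for 2 h; primary antibodies were applied overnight at 4 °C, then HRP secondary 1 h at room temperature.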"}, "HT-29 [26]": {"system": "HT-29", "test": "Inhibition of PI3K in human HT-29 cells assessed as reduction in AKT phosphorylation at T308 residue up to 75 uM after 48 hrs by Western blot analysis", "type": "cell-based"}, "[27]": {"target": "Mitogen-activated protein kinase kinase kinase 4 (Homo sapiens, UniProt Q9Y6R4)", "test": "Inhibition of human MAP3K4 (G1319 to E1608 residues) expressed in bacterial expression system assessed as residual activity at 5 uM by KINOMEscan assay relative to control"}, "SW-620 [28]": {"system": "SW-620", "test": "Cell cycle arrest in human SW620 cells assessed as accumulation at G2-phase at 25 uM after 48 hrs by propidium iodide staining based flow cytometry (reference value: 14.08%)", "type": "functional"}, "HT-29 [29]": {"system": "HT-29", "test": "Cell cycle arrest in human HT-29 cells assessed as accumulation at S-phase at 25 uM after 48 hrs by propidium iodide staining based flow cytometry (reference value: 37.82%)", "type": "functional"}},
  "note": "The source made the active and inactive calls. The calls are words filed in the database; no cut-off is given here.",
  "data": [
    {"smiles": "CC(C)CN(C(=O)c1cccnc1)c1c2ccccc2c(=O)n2c1[nH]c1ccccc12", "values": [
      {"measurement": "Activity", "setting": "SW-620 [1]", "result": 0.6, "unit": "%"},
      {"measurement": "Kd", "setting": "[2]", "result": "≥ 5", "unit": "µM"},
      {"measurement": "Activity", "setting": "[3]", "result": 100, "unit": "%"},
      {"measurement": "Kd", "setting": "[4]", "result": "≥ 5", "unit": "µM"},
      {"measurement": "Activity", "setting": "SW-620 [5]", "result": "Dose-dependent effect"},
      {"measurement": "Kd", "setting": "[6]", "result": "≥ 5", "unit": "µM"},
      {"measurement": "Kd", "setting": "[7]", "result": "≥ 5", "unit": "µM"},
      {"measurement": "inhibition", "setting": "SW-620 [8]", "result": "Active"},
      {"measurement": "Activity", "setting": "[9]", "result": 73, "unit": "%"},
      {"measurement": "Kd", "setting": "[10]", "result": "≥ 5", "unit": "µM"},
      {"measurement": "Activity", "setting": "HT-29 [11]", "result": 35.86, "unit": "%"},
      {"measurement": "Activity", "setting": "[12]", "result": 100, "unit": "%"},
      {"measurement": "Activity", "setting": "HT-29 [13]", "result": 33.33, "unit": "%"},
      {"measurement": "Activity", "setting": "SW-620 [14]", "result": 81.7, "unit": "%"},
      {"measurement": "Kd", "setting": "[15]", "result": "≥ 5", "unit": "µM"},
      {"measurement": "Activity", "setting": "[16]", "result": 86, "unit": "%"},
      {"measurement": "Kd", "setting": "[17]", "result": "≥ 5", "unit": "µM"},
      {"measurement": "Kd", "setting": "[18]", "result": "≥ 5", "unit": "µM"},
      {"measurement": "inhibition", "setting": "HT-29 [19]", "result": "Active"},
      {"measurement": "Kd", "setting": "[20]", "result": "≥ 5", "unit": "µM"},
      {"measurement": "Activity", "setting": "[21]", "result": 89, "unit": "%"},
      {"measurement": "Activity", "setting": "SW-620 [22]", "result": "Dose-dependent effect"},
      {"measurement": "Activity", "setting": "HT-29 [23]", "result": 80.3, "unit": "%"},
      {"measurement": "Kd", "setting": "[24]", "result": "≥ 5", "unit": "µM"},
      {"measurement": "Activity", "setting": "SRSF protein kinase 3", "result": 98, "unit": "%"},
      {"measurement": "Activity", "setting": "HT-29 [25]", "result": "Dose-dependent effect"},
      {"measurement": "inhibition", "setting": "HT-29 [26]", "result": "Active"},
      {"measurement": "Activity", "setting": "[27]", "result": 91, "unit": "%"},
      {"measurement": "Activity", "setting": "SW-620 [28]", "result": 14.72, "unit": "%"},
      {"measurement": "Activity", "setting": "HT-29 [29]", "result": 37.2, "unit": "%"}
    ]}
  ]
}
